Compound activity (PubChem)
HSF1 activator – increases HSF-1 driven luciferase reporter signal; actives 1.7% (n = 300,000); AID 504408; activation, % at 9 µM; NIH3T3-HGL HSF-1 luciferase reporter, MG132, 8 h; 100% = twice DMSO control signal;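 active = mean replicate activation of at least 50% with a set share of replicates each reaching 50%; inconclusive = only one of those two conditions met; inactive = mean below 50% and too few replicates reaching it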
CHT PAM – allosterically activates the human high affinity choline transporter. CHT-expressing cells, membrane potential dye, choline EC20; stronger effect = higher value; LV-AA mutant CHT in HEK293 cells. B-score at 10 µM. Q9GZV3. actives 0.49% (n = 310,000). AID 488977;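 active = initial fluorescence not abnormally high and integrated response B-score, plate-corrected, over 3 SD above library mean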
Target sequence (Q9GZV3 whole entry, looked up): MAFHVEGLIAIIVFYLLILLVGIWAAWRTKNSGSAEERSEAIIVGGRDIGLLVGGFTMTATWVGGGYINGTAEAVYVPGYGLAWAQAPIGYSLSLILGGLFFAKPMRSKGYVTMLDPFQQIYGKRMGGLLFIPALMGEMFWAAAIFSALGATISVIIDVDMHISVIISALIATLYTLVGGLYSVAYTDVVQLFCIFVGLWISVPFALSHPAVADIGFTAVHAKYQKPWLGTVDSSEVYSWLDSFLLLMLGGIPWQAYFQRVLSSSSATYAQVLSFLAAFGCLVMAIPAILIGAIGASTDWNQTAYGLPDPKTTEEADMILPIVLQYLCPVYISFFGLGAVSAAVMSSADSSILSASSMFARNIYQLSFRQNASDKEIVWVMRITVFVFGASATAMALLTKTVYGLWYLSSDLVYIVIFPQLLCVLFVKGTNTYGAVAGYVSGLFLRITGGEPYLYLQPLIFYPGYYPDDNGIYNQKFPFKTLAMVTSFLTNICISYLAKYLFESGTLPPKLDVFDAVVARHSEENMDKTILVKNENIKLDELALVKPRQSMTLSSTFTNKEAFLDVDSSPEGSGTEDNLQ
Lipid droplet – modulators of hepatic lipid droplet formation; AML12 mouse hepatocytes, oleate lipid droplets, BODIPY imaging; AID 1656; inhibition, % at 6.5 µM; actives 0.4% (n = 240,000);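 active = lipid droplet intensity inhibited by at least 50%, with more than 500 cells counted; inconclusive = wells with under 300 cells, treated as cytotoxic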
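Assay system: AML12 hepatocytes (mouse) / Also added: 100 µM oleic acid challenge / Times: overnight treatment with compound plus oleate / Detection: high-content imaging of BODIPY-stained droplets and DAPI nuclei / Evaluation: % inhibition of lipid droplet signal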
CHT block – human CHT choline transport inhibition; AID 488975; B-score at 10 µM; actives 0.86% (n = 310,000); CHT-expressing cells, membrane potential dye, choline response; stronger effect = lower value;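 active = B-score over 3 SD under the library average, and starting fluorescence ratio not unusually high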;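 note: choline stimulus applied at its EC90 after an EC20 pre-addition; B-score computed on integrated fluorescence ratio after choline addition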
PHOSPHO1 block – inhibitors of human PHOSPHO1 phosphatase | AID 1565 | inhibition, % at 13.3 µM | actives 1.1% (n = 290,000) | recombinant PHOSPHO1, absorbance phosphatase assay; in the data active = inhibition above about 60%
HSF1 inhib – HSF1 inhibition; NIH3T3-HGL HSE-luciferase, MG132-induced, luminescence 8 h; stronger effect = lower value; activity change, negative = inhibition, % at 7.5 µM (by protocol); actives 0.77% (n = 300,000);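 active = more than half of replicate wells show activity change below -50%, luminescence cut by over half; inconclusive = some wells, but at most half, below -50%; inactive = no replicate well below -50%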;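 note: luciferase reports HSF-1 transcriptional activity via heat shock element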
A number is an active result; i = inactive; ? = inconclusive; nt = not tested or not shown. An excerpt weighted towards active compounds, which were near 4.9% of everything screened.

SMILES	HSF1 activator	CHT PAM	Lipid droplet	CHT block	PHOSPHO1 block	HSF1 inhib
NC(=O)c1ccccc1NC(=O)Nc1cccc(Cl)c1Cl	76.8	i	i	i	i	i
Cc1ccc(C(=O)Nc2cccnc2Cl)cc1Cl	58.7	i	i	i	i	i
C(=N\Nc1nc2ccccc2[nH]1)/c1cccs1	113	i	nt	i	i	i
C[C@H](NS(=O)(=O)c1ccc(Cl)cc1)C(=O)OCC(=O)NC(=O)Nc1ccc2c(c1)OCCO2	i	i	i	i	i	i
O=C(COC(=O)c1ccc(Cl)nc1)c1ccc2c(c1)OCCO2	65.2	i	i	i	i	i
O=C(Nc1cccc2ccccc12)c1ccc([N+](=O)[O-])s1	71	i	i	i	i	i
CCOC(=O)Cn1c(CCC(=O)O)ccc1-c1ccc(F)cc1	i	i	i	i	i	-77.2
CN(C)c1nc(N)nc(CSc2nnnn2-c2ccc(F)cc2)n1	60.2	i	i	i	i	i
Cc1ccc(N2CC(C(=O)Nc3ccc4c(c3)OCO4)CC2=O)cc1C (configuration not stated)	i	i	i	i	i	i
CC(=O)NCCNC(=O)c1ccc(CSc2nc3ccccc3s2)cc1	i	i	i	i	i	-59
COc1cccc(C2=CC(c3ccc(C)cc3)n3ncnc3N2)c1 (configuration not stated)	i	i	nt	i	i	i
CCOc1ccc(/C=C(/NC(=O)c2ccccc2Cl)C(=O)O)cc1	i	i	i	i	i	i
N#C/C(=C/c1cccc(C(F)(F)F)c1)c1nc(CCN2C(=O)c3ccccc3C2=O)cs1	i	i	nt	i	i	-59
CCOc1ccc2nc3c(cc2c1)CN(CCCO)C(=NCCOC)S3	i	i	nt	i	91	i
Cc1nn(C)c(C)c1NC(=O)Nc1ccc(Cl)c(Cl)c1	i	i	i	i	i	i
O=C(c1cc(COc2c(F)cccc2F)on1)N1C[C@H]2CC[C@H]1C2	56	i	i	i	i	i
CNc1cc(C)nc(-n2nc(C)cc2C)n1	i	i	nt	i	i	i
Cc1noc(C)c1COC(=O)CCCc1c[nH]c2ccccc12	i	i	i	i	i	i
Cc1ccc(S(=O)(=O)Nc2cc(C(=O)O)ccc2N2CCCCC2)cc1	nt	i	i	i	i	nt
CCOC(=O)c1c(NC(=O)COC(=O)CNC(=O)c2ccc(Cl)cc2Cl)sc(C(=O)N(C)C)c1C	i	i	nt	i	nt	i
COc1ccc(C(C(=O)NC2CCCCC2)N(C(=O)CCl)c2cccc(Cl)c2)cc1 (configuration not stated)	i	i	?	i	i	-90.1
COc1cc2[nH]c(=S)nc(NCCC(C)C)c2cc1OC	i	i	i	i	i	i
O=C(Nc1cccc(C(=O)N2CCOCC2)c1)c1ccccc1Br	i	i	i	i	i	i
COc1ccc(C(=O)CC(=O)C(=O)Nc2cc(OC)c(OC)c(OC)c2)cc1	77	i	nt	i	i	i
Cc1ccc(NC(=S)NNC(=O)c2c([N+](=O)[O-])c(C)nn2C)cc1	i	i	i	i	76	i
SMILES	HSF1 activator	CHT PAM	Lipid droplet	CHT block	PHOSPHO1 block	HSF1 inhib
COC(=O)c1ccc2c(=O)n(CCN3CCOCC3)c(SCC(=O)C(C)(C)C)nc2c1	i	i	nt	i	i	i
CCN(C(=O)COC(=O)c1c2c(nc3ccccc13)/C(=C/c1ccccc1)CC(C)C2)C1CCS(=O)(=O)C1 (configuration not stated)	83.9	i	i	i	i	i
CCOC(=O)N1CCN(C(=O)c2ccc3c(=O)n(CCOC)c(=O)[nH]c3c2)CC1	i	i	nt	i	i	i
CCn1c(CNc2ccc(Cl)cc2)nnc1SCC(=O)OC1CCCCC1	60	i	i	i	i	i
CC(C)OCCCNC1=C(Cl)C(=O)c2ccccc2C1=O	i	i	i	i	i	i
CC(NC(=O)Cn1cccc1C(=O)c1ccccc1)c1ccccc1 (configuration not stated)	i	i	i	i	i	i
COc1ccccc1Oc1ccc2c(c1)C(=O)N(c1ccc(Br)c3cccnc13)C2=O	i	i	nt	i	i	-74.6
O=C(NNC(=O)C1CC(c2cccnc2)=NO1)Nc1ccccc1F (configuration not stated)	i	i	i	i	64.7	i
Clc1ccc(CSc2nnc(-c3cccnc3)n2Cc2ccco2)c(Cl)c1	i	i	nt	i	i	i
Cc1c(O)ccc(/C=N/Nc2ncccc2[N+](=O)[O-])c1O	55	i	i	i	i	i
CN1CCN(CC(=O)N2N=C(c3cccs3)CC2c2ccco2)CC1 (configuration not stated)	i	i	i	i	i	-58
Cc1cc(/C=C2\Cc3ccccc3C2=O)c(C)n1-c1ccccc1	i	i	i	i	i	-74.6
CC(C)(C)NC(=O)COC(=O)c1ccccc1Nc1ccc(SC(F)F)cc1	98	i	i	i	i	i
Cc1ccc(C(=O)Nc2ccc3ccccc3n2)cc1	58.3	i	i	i	i	i
Cc1ccc(O)c(CNCCNCc2cc(C)ccc2O)c1	i	i	nt	i	nt	i
CNC(=O)COC(=O)c1cc(=O)[nH]c2ccccc12	i	i	nt	i	i	i
CC1C(=O)NN=C1C(=O)N/N=C\C(Br)=C\c1ccccc1 (configuration not stated)	213.4	nt	i	nt	i	i
COC(=O)C1=C(C(=O)OC)[C@@H]2Nc3ccccc3[C@@]23C[C@@H](C(=O)OC)N=C3N1	i	i	nt	i	i	i
CC1=NNC(=O)/C1=C\c1cn(-c2ccccc2)nc1-c1ccccc1	?	i	i	i	i	i
CCc1nnc(N/N=C/c2ccccc2F)n1N	59	i	i	i	i	i
N/C(=N\OC(=O)COc1ccccc1)c1ccccn1	i	i	i	i	i	i
O=C(NNC(=S)NC1CCCCC1)c1cccs1	i	i	i	i	i	i
Cc1ccccc1-n1c(SCC(=O)N(C)C2CCS(=O)(=O)C2)nnc1-c1ccncc1 (configuration not stated)	i	i	i	i	i	i
CCOC(=O)C1=C(C)Nc2nc(=S)[nH]n2C1c1ccc(Cl)cc1 (configuration not stated)	i	nt	nt	nt	96.8	i
CCCc1nc2ccccc2c(C(=O)OCC(=O)NCc2ccc3c(c2)OCO3)c1CC	i	i	i	i	i	i
O=S(=O)(NCc1csc(-c2cccnc2)n1)c1ccc(Br)cc1	i	i	i	i	80	i
COc1ccc(-c2nn3c(C4CCCCC4)nnc3s2)cc1OC	i	i	nt	i	83.4	i
Cc1ccc(C(C)C)c(Oc2cnccn2)c1	i	i	i	i	nt	i
